# Data: paper PMC12552610 (Nature Communications, 2025)
# Target: Aβ (AD brain homogenates) (Homo sapiens, UniProt P05067)
# Experiment: Competition of PiB against [3H]ACI-Aβ ref on AD brain homogenates
# Type: binding
# Summary of the method: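 Insoluble AD brain fraction prepared by high-salt, Triton X-100 and sucrose ultracentrifugation steps. Competitor serially diluted from 2000 nM to 0.14 nM against tritiated Aβ reference ligand at 15 nM. Run in 50 mM Tris pH 7.5, 0.9% NaCl, 0.1% BSA for 2 h at RT, in duplicate. Samples vacuum-filtered on GF/C, washed five times with ice-cold Tris, then scintillation-counted.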
# Chain of Aβ (AD brain homogenates) (P05067 672-713): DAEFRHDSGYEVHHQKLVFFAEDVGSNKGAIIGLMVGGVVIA
smiles,measurement,value
"CNc1ccc(-c2nc3ccc(O)cc3s2)cc1 [Pittsburg compound B, 2-(4-(Methylamino)phenyl)benzo[d]thiazol-6-ol]",displacement of Aβ ref cmpd,can be displaced by it
